Legend:
[1] = target: T1, Alpha-1B adrenergic receptor (Homo sapiens, UniProt P35368); experiment: In vitro binding affinity at human Alpha-1B adrenergic receptor.
T1 sequence (P35368 whole entry): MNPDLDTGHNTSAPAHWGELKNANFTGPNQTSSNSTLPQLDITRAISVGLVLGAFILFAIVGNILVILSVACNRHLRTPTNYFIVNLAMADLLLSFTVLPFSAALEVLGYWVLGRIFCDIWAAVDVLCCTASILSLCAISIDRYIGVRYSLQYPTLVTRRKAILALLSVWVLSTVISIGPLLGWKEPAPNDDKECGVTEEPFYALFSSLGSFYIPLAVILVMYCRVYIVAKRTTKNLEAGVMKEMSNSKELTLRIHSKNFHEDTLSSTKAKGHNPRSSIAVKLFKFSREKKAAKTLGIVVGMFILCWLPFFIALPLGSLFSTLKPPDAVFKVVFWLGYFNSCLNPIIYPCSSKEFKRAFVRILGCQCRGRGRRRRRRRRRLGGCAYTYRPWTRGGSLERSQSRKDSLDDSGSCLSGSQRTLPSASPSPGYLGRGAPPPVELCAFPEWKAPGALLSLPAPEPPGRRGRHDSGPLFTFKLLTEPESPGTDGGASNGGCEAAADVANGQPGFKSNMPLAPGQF
Summary of the method: (§1)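 Human α1A-, α1B- or α1D-AR stably expressed in HEK293 cells (calcium phosphate transfection, subclones chosen for high expression); membranes from scraped, homogenized cells spun at 30000g. Three experiments in duplicate, mean ± SE.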

[2] = target: T2, Alpha-1D adrenergic receptor (Homo sapiens, UniProt P25100); experiment: In vitro binding affinity at human Alpha-1D adrenergic receptor.; summary of the method: as §1
T2 sequence (P25100 whole entry): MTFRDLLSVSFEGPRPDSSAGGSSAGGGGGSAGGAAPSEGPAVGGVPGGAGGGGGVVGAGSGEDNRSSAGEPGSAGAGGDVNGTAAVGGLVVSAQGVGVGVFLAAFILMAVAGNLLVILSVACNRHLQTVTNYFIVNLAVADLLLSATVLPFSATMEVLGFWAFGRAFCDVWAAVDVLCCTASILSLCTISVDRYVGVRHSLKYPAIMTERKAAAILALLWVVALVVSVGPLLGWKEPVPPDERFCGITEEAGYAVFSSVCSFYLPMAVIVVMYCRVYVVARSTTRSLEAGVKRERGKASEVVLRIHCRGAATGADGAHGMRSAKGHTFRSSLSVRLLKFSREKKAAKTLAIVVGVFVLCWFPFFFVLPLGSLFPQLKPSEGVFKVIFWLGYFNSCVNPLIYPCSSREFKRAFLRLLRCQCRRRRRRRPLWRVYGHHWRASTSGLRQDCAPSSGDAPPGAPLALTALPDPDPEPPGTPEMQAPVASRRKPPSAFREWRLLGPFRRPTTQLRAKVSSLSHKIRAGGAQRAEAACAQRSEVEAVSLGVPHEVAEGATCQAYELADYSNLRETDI

[3] = target: T3, Alpha-1A adrenergic receptor (Homo sapiens, UniProt P35348); experiment: In vitro binding affinity at human Alpha-1A adrenergic receptor.; summary of the method: as §1
T3 sequence (P35348 whole entry): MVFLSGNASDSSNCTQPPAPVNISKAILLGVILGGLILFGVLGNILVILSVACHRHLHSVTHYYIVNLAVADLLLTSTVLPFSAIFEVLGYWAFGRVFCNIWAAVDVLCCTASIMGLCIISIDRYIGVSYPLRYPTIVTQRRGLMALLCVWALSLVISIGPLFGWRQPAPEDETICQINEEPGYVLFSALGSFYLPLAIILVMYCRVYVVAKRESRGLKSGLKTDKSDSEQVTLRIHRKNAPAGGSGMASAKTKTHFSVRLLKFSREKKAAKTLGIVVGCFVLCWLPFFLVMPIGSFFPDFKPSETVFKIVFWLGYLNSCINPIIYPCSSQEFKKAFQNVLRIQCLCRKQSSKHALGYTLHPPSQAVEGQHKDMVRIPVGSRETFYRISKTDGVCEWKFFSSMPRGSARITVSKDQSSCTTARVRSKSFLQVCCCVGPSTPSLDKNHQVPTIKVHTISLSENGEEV

[4] = target: Adrenergic receptor alpha-1 (Homo sapiens) (UniProt P35348+P25100+P35368); experiment: Selectivity for alpha 1A-Adrenergic receptors compared to 1D-Adrenergic receptors.; format: protein assay
[5] = target: T2, Alpha-1D adrenergic receptor; experiment: Binding affinity towards Alpha-1D adrenergic receptor; summary of the method: as §1
[6] = target: T3, Alpha-1A adrenergic receptor; experiment: Binding affinity towards Alpha-1A adrenergic receptor; summary of the method: as §1
[7] = species on record: Rattus norvegicus; experiment: Inhibition of [3H]inositol Phosphate formation by 100 uM norepinephrine in rat hippocampal slices.; format: functional, Hippocampus
Summary of the method: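 Rat hippocampal slices equilibrated in Krebs-Henseleit buffer (pH 7.4, 95% O2/5% CO2) at 37 °C for 30 min, labeled 60 min with 0.3 µM myo-[2-3H]inositol. LiCl 7 mM added, then 100 µM norepinephrine 10 min later, test compound (1 µM) 5 min before agonist. After 60 min, stopped with chloroform/methanol; [3H]inositol monophosphate isolated by anion exchange, dpm/mg protein, ≥4 determinations.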

Ki [1] | Ki [5] | Ki [6] | Structure (SMILES) | further results
360 nM | – | – | COc1cc2c(cc1O)CCN1Cc3c(ccc(O)c3OC)C[C@@H]21 | Ki [2]: 25 nM; Ki [3]: 616 nM; Ratio [4]: 24.6
4070 nM | 1700 nM | 3550 nM | Cc1nc2c3ccccc3nc-2c(O)n1CCN1CCN(c2ccc(C(C)C)cc2)CC1 | –
> 10000 nM | > 10000 nM | > 10000 nM | CC(C)(C)c1ccc(N2CCN(CCn3cnc4c5ccccc5nc-4c3O)CC2)cc1 | –
61.7 nM | 6.03 nM | 9.77 nM | CCOc1ccccc1N1CCN(CCn2cnc3c4ccccc4nc-3c2O)CC1 | –
13.8 nM | 0.724 nM | 1.41 nM | COc1ccccc1N1CCN(CCn2cnc3c4ccccc4nc-3c2O)CC1 | –
– | – | – | COc1ccccc1N1CCN(Cn2nc(-c3ccccc3)c3c(C)onc3c2=O)CC1 | Ki [2]: 316 nM
– | – | – | O=c1[nH]c2c([nH]c3ccccc32)c(=O)n1CCN1CCN(c2ccc(C3CCCCC3)cc2)CC1 | inhibition at 1 µM [6]: 7%
– | 126 nM | – | CC(C)c1ccc(N2CCN(CCn3c(=O)[nH]c4c(sc5ccccc54)c3=O)CC2)cc1 | –
– | – | – | C=Cc1sc2ccc(Cl)c3c2c1CN(C)CC3 | Ratio [4]: 22.5
– | 10 nM | – | N#CCc1ccc(N2CCN(CCn3c(=O)[nH]c4c([nH]c5ccccc54)c3=O)CC2)cc1 | –
2040 nM | 97.7 nM | 603 nM | Cc1nc2c3ccccc3nc-2c(O)n1CCN1CCN(c2ccc(C(C)(C)C)cc2)CC1 | –
> 10000 nM | > 10000 nM | > 10000 nM | Cc1nc2c3ccccc3nc-2c(O)n1CCN1CCN2c3ccccc3OCC2C1 (configuration not stated) | –
– | – | – | C[C@H](CN1CCN(c2cc(F)c(F)cc2F)CC1)N1C(=O)CC2(CCCC2)CC1=O | Ki [2]: 1.6 nM; Ki [3]: 294 nM
2.88 nM | 0.933 nM | 1.55 nM | COc1ccccc1C1CCN(CCn2c(=O)[nH]c3c([nH]c4ccccc43)c2=O)CC1 | –
– | 245 nM | – | CCCCc1ccc(N2CCN(CCn3c(=O)[nH]c4c([nH]c5ccccc54)c3=O)CC2)cc1 | –
245 nM | 6.92 nM | 49 nM | CCc1nc2c3ccccc3nc-2c(O)n1CCN1CCN(c2ccccc2OC)CC1 | –
9550 nM | 35.5 nM | – | CC(C)c1ccc(N2CCN(CCn3c(=O)[nH]c4c([nH]c5ccccc54)c3=O)CC2)cc1 | –
– | – | – | CC(C)(C)c1ccc(N2CCN(CCn3c(=O)[nH]c4c([nH]c5ccccc54)c3=O)CC2)cc1 | inhibition at 1 µM [6]: 8%; Activity [7]: 10390 dpm (mg of protein)-1
> 10000 nM | > 10000 nM | > 10000 nM | CC(C)c1ccc(N2CCN(CCn3cnc4c5ccccc5nc-4c3O)CC2)cc1 | –
11.7 nM | 0.631 nM | 8.91 nM | O=c1[nH]c2c([nH]c3ccccc32)c(=O)n1CCN1CCN(c2ccccc2O)CC1 | –
20.9 nM | – | – | COc1ccccc1N1CCN(CCn2c(C)nc3c4ccccc4nc-3c2O)CC1 | –
27.5 nM | 12.6 nM | 10.7 nM | CCc1nc2c3ccccc3nc-2c(O)n1CCCN1CCN(c2ccccc2OC)CC1 | –
7760 nM | 126 nM | 7940 nM | O=c1[nH]c2c([nH]c3ccccc32)c(=O)n1CCN1CCN2c3ccccc3OCC2C1 (configuration not stated) | –
– | 60.3 nM | – | CCC(C)c1ccc(N2CCN(CCn3c(=O)[nH]c4c([nH]c5ccccc54)c3=O)CC2)cc1 (configuration not stated) | –
31.1 nM | – | – | COc1ccccc1N1CCN(CCn2nc(-c3ccccc3)c3c(C)onc3c2=O)CC1 | Ki [2]: 1.5 nM; Ki [3]: 1.4 nM; Ratio [4]: 0.9
1.82 nM | – | – | COc1ccccc1N1CCN(CCn2c(=O)[nH]c3c([nH]c4ccccc43)c2=O)CC1 | Activity [7]: 3987 dpm (mg of protein)-1
162 nM | 16.2 nM | 16.6 nM | COc1ccccc1N1CCN(CCCn2cnc3c4ccccc4nc-3c2O)CC1 | –
2.57 nM | 3.63 nM | 4.68 nM | O=c1[nH]c2c([nH]c3ccccc32)c(=O)n1CCN1CCN(c2ccccc2Cl)CC1 | –
14.5 nM | 1.58 nM | 7.24 nM | CCOc1ccccc1N1CCN(CCn2c(=O)[nH]c3c([nH]c4ccccc43)c2=O)CC1 | –
26.9 nM | 2.57 nM | 4.9 nM | COc1ccccc1N1CCN(CCCn2c(C)nc3c4ccccc4nc-3c2O)CC1 | –

From ChEMBL document CHEMBL1145826, “New pyrimido[5,4-b]indoles as ligands for alpha(1)-adrenoceptor subtypes” (J Med Chem, 2003)
